ChEMBL document CHEMBL1122777, “Effect of tellurium position on the myocardial uptake of radioiodinated 18-iodotellura-17-octadecenoic acid analogues” (1984)

Legend:
Rattus norvegicus [1] = assay: Heart uptake after 1 day was determined in female Fischer rats after [125I]-labeled compound complexed with bovine serum albumin was injected intravenously; type: functional
Procedure, shortened: (§1)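 Female Fischer 344 rats (fed ad libitum) under ether anaesthesia received the ¹²⁵I fatty acid in a lateral tail vein. Dose was ~3.8–4.8 μCi per rat (sp act ~125–240 mCi/mmol), given in 0.5 mL 6% bovine albumin (final ethanol 10%) after filtration. Four rats per time point were used. Tissue radioactivity is % injected dose/g, mean with range, calculated against standards of the injected solution.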

Rattus norvegicus [2] = assay: Thyroid uptake after 1 day was determined in female Fischer rats after [125I]-labeled compound complexed with bovine serum albumin was injected intravenously; type: functional
Procedure, shortened: (§2)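 Female Fischer 344 rats with free access to food and water. The 125I-labelled fatty acid (~3.8–4.8 μCi; sp act. ~125–240 mCi/mmol) was complexed with 6% bovine serum albumin (10% final ethanol), filtered, and 0.5 mL was injected via a lateral tail vein under ether anaesthesia. Four rats per time point. Values are mean % injected dose/g, calculated against injectate standards. Thyroid weight was taken as 7.5 mg/100 g body weight.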

[3] = Ratio of heart to blood uptake after 30 min was determined in female Fischer rats after [125I]-labeled compound complexed with bovine serum albumin was injected intravenously; type: functional
Procedure, shortened: (§3)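 Female Fischer 344 rats (food and water ad libitum) given the 125I-labelled fatty acid in 6% bovine albumin with 10% final ethanol, filtered, 0.5 mL into a lateral tail vein under ether anaesthesia. Four rats per time point. Tissue activity expressed as % injected dose/g against assayed injectate standards. Mean heart/tissue ratios were calculated from mean %ID/g values.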

Rattus norvegicus [4] = assay: Liver uptake after 60 min was determined in female Fischer rats after [125I]-labeled compound complexed with bovine serum albumin was injected intravenously; type: functional; procedure, shortened: as §1
[5] = Ratio of heart to liver uptake after 5 min was determined in female Fischer rats after [125I]-labeled compound complexed with bovine serum albumin was injected intravenously; type: functional; procedure, shortened: as §3
Rattus norvegicus [6] = assay: Thyroid uptake after 30 min was determined in female Fischer rats after [125I]-labeled compound complexed with bovine serum albumin was injected intravenously; type: functional; procedure, shortened: as §2
Rattus norvegicus [7] = assay: Blood uptake after 60 min was determined in female Fischer rats after [125I]-labeled compound complexed with bovine serum albumin was injected intravenously; type: functional; procedure, shortened: as §1
Rattus norvegicus [8] = assay: Blood uptake after 30 min was determined in female Fischer rats after [125I]-labeled compound complexed with bovine serum albumin was injected intravenously; type: functional; procedure, shortened: as §1
Rattus norvegicus [9] = assay: Thyroid uptake after 2 hr was determined in female Fischer rats after [125I]-labeled compound complexed with bovine serum albumin was injected intravenously; type: functional; procedure, shortened: as §2
[10] = Ratio of heart to liver uptake after 30 min was determined in female Fischer rats after [125I]-labeled compound complexed with bovine serum albumin was injected intravenously; type: functional; procedure, shortened: as §3
Rattus norvegicus [11] = assay: Lungs uptake after 4 hr was determined in female Fischer rats after [125I]-labeled compound complexed with bovine serum albumin was injected intravenously; type: functional; procedure, shortened: as §1
Rattus norvegicus [12] = assay: Blood uptake after 4 hr was determined in female Fischer rats after [125I]-labeled compound complexed with bovine serum albumin was injected intravenously; type: functional; procedure, shortened: as §1
Rattus norvegicus [13] = assay: Lungs uptake after 3 days was determined in female Fischer rats after [125I]-labeled compound complexed with bovine serum albumin was injected intravenously; type: functional; procedure, shortened: as §1
Rattus norvegicus [14] = assay: Blood uptake after 5 min was determined in female Fischer rats after [125I]-labeled compound complexed with bovine serum albumin was injected intravenously; type: functional; procedure, shortened: as §1
Rattus norvegicus [15] = assay: Blood uptake after 2 hr was determined in female Fischer rats after [125I]-labeled compound complexed with bovine serum albumin was injected intravenously; type: functional; procedure, shortened: as §1
Rattus norvegicus [16] = assay: Liver uptake after 5 min was determined in female Fischer rats after [125I]-labeled compound complexed with bovine serum albumin was injected intravenously; type: functional; procedure, shortened: as §1
Rattus norvegicus [17] = assay: Heart uptake after 5 min was determined in female Fischer rats after [125I]-labeled compound complexed with bovine serum albumin was injected intravenously; type: functional; procedure, shortened: as §1
[18] = Ratio of heart to blood uptake after 5 min was determined in female Fischer rats after [125I]-labeled compound complexed with bovine serum albumin was injected intravenously; type: functional; procedure, shortened: as §3
Rattus norvegicus [19] = assay: Blood uptake after 1 day was determined in female Fischer rats after [125I]-labeled compound complexed with bovine serum albumin was injected intravenously; type: functional; procedure, shortened: as §1
[20] = Ratio of heart to kidneys uptake after 240 min was determined in female Fischer rats after [125I]-labeled compound complexed with bovine serum albumin was injected intravenously; type: functional, Heart/Kidney; procedure, shortened: as §3
[21] = Ratio of heart to kidneys uptake after 120 min was determined in female Fischer rats after [125I]-labeled compound complexed with bovine serum albumin was injected intravenously; type: functional, Heart/Kidney; procedure, shortened: as §3
[22] = Ratio of heart to blood uptake after 240 min was determined in female Fischer rats after [125I]-labeled compound complexed with bovine serum albumin was injected intravenously; type: functional; procedure, shortened: as §3
Rattus norvegicus [23] = assay: Liver uptake after 4 hr was determined in female Fischer rats after [125I]-labeled compound complexed with bovine serum albumin was injected intravenously; type: functional; procedure, shortened: as §1
Rattus norvegicus [24] = assay: Lungs uptake after 2 hr was determined in female Fischer rats after [125I]-labeled compound complexed with bovine serum albumin was injected intravenously; type: functional; procedure, shortened: as §1
Rattus norvegicus [25] = assay: Heart uptake after 60 min was determined in female Fischer rats after [125I]-labeled compound complexed with bovine serum albumin was injected intravenously; type: functional; procedure, shortened: as §1
[26] = Ratio of heart to liver uptake after 120 min was determined in female Fischer rats after [125I]-labeled compound complexed with bovine serum albumin was injected intravenously; type: functional; procedure, shortened: as §3
Rattus norvegicus [27] = assay: Heart uptake after 30 min was determined in female Fischer rats after [125I]-labeled compound complexed with bovine serum albumin was injected intravenously; type: functional; procedure, shortened: as §1
[28] = Ratio of heart to kidneys uptake after 5 min was determined in female Fischer rats after [125I]-labeled compound complexed with bovine serum albumin was injected intravenously; type: functional, Heart/Kidney; procedure, shortened: as §3
Rattus norvegicus [29] = assay: Liver uptake after 1 day was determined in female Fischer rats after [125I]-labeled compound complexed with bovine serum albumin was injected intravenously; type: functional; procedure, shortened: as §1
Rattus norvegicus [30] = assay: Lungs uptake after 30 min was determined in female Fischer rats after [125I]-labeled compound complexed with bovine serum albumin was injected intravenously; type: functional; procedure, shortened: as §1
Rattus norvegicus [31] = assay: Liver uptake after 2 hr was determined in female Fischer rats after [125I]-labeled compound complexed with bovine serum albumin was injected intravenously; type: functional; procedure, shortened: as §1
Rattus norvegicus [32] = assay: Liver uptake after 30 min was determined in female Fischer rats after [125I]-labeled compound complexed with bovine serum albumin was injected intravenously; type: functional; procedure, shortened: as §1
Rattus norvegicus [33] = assay: Lungs uptake after 60 min was determined in female Fischer rats after [125I]-labeled compound complexed with bovine serum albumin was injected intravenously; type: functional; procedure, shortened: as §1
[34] = Ratio of heart to kidneys uptake after 30 min was determined in female Fischer rats after [125I]-labeled compound complexed with bovine serum albumin was injected intravenously; type: functional, Heart/Kidney; procedure, shortened: as §3
Rattus norvegicus [35] = assay: Thyroid uptake after 4 hr was determined in female Fischer rats after [125I]-labeled compound complexed with bovine serum albumin was injected intravenously; type: functional; procedure, shortened: as §2
[36] = Ratio of heart to lungs uptake after 5 min was determined in female Fischer rats after [125I]-labeled compound complexed with bovine serum albumin was injected intravenously; type: functional; procedure, shortened: as §3
[37] = Ratio of heart to lungs uptake after 60 min was determined in female Fischer rats after [125I]-labeled compound complexed with bovine serum albumin was injected intravenously; type: functional; procedure, shortened: as §3
Rattus norvegicus [38] = assay: Thyroid uptake after 3 days was determined in female Fischer rats after [125I]-labeled compound complexed with bovine serum albumin was injected intravenously; type: functional; procedure, shortened: as §2
[39] = Ratio of heart to liver uptake after 240 min was determined in female Fischer rats after [125I]-labeled compound complexed with bovine serum albumin was injected intravenously; type: functional; procedure, shortened: as §3
Rattus norvegicus [40] = assay: Lungs uptake after 5 min was determined in female Fischer rats after [125I]-labeled compound complexed with bovine serum albumin was injected intravenously; type: functional; procedure, shortened: as §1
Rattus norvegicus [41] = assay: Heart uptake after 2 hr was determined in female Fischer rats after [125I]-labeled compound complexed with bovine serum albumin was injected intravenously; type: functional; procedure, shortened: as §1

Compound `O=C(O)CCCCCCC[Te]CCCCCCC/C=C/I` has an Injected dose/g (Rattus norvegicus [1]) of 0.86%, an Injected dose/g (Rattus norvegicus [2]) of 294% and a Ratio [3] of 8. For the same compound, the Injected dose/g (Rattus norvegicus [4]) was 4.87%, the Ratio [5] was 0.75 and the Injected dose/g (Rattus norvegicus [6]) was 15%. The Injected dose/g (Rattus norvegicus [7]) was 0.36%, the Injected dose/g (Rattus norvegicus [8]) was 0.45% and the Injected dose/g (Rattus norvegicus [9]) was 38.5%. It also gave a Ratio [10] of 0.66, an Injected dose/g (Rattus norvegicus [11]) of 1.21% and an Injected dose/g (Rattus norvegicus [12]) of 0.53%. For the same compound, the Injected dose/g (Rattus norvegicus [13]) was 0.34%, the Injected dose/g (Rattus norvegicus [14]) was 0.23% and the Injected dose/g (Rattus norvegicus [15]) was 0.44%. The Injected dose/g (Rattus norvegicus [16]) was 6.41%, the Injected dose/g (Rattus norvegicus [17]) was 4.83% and the Ratio [18] was 21. For the same compound, the Injected dose/g (Rattus norvegicus [19]) was 0.46%, the Ratio [20] was 2.9 and the Ratio [21] was 3.1. For the same compound, the Ratio [22] was 4, the Injected dose/g (Rattus norvegicus [23]) was 3.76% and the Injected dose/g (Rattus norvegicus [24]) was 1.43%. For the same compound, the Injected dose/g (Rattus norvegicus [25]) was 5.17%, the Ratio [26] was 0.84 and the Injected dose/g (Rattus norvegicus [27]) was 3.76%. The Ratio [28] was 3.1, the Injected dose/g (Rattus norvegicus [29]) was 1.64% and the Injected dose/g (Rattus norvegicus [30]) was 1.52%. It also gave an Injected dose/g (Rattus norvegicus [31]) of 4.66%, an Injected dose/g (Rattus norvegicus [32]) of 5.69% and an Injected dose/g (Rattus norvegicus [33]) of 1.57%. It also gave a Ratio [34] of 3.7, an Injected dose/g (Rattus norvegicus [35]) of 66.9% and a Ratio [36] of 2.9. The Ratio [37] was 3.3, the Injected dose/g (Rattus norvegicus [38]) was 267% and the Ratio [39] was 0.93. The Injected dose/g (Rattus norvegicus [40]) was 1.63% and the Injected dose/g (Rattus norvegicus [41]) was 3.9%.

Compound `O=C(O)CCCCCCCCC[Te]CCCCC/C=C/I` has an Injected dose/g (Rattus norvegicus [1]) of 0.69%, an Injected dose/g (Rattus norvegicus [2]) of 221% and a Ratio [3] of 5. For the same compound, the Injected dose/g (Rattus norvegicus [4]) was 5.15%, the Ratio [5] was 0.37 and the Injected dose/g (Rattus norvegicus [6]) was 29%. It also gave an Injected dose/g (Rattus norvegicus [7]) of 0.67%, an Injected dose/g (Rattus norvegicus [8]) of 0.66% and an Injected dose/g (Rattus norvegicus [9]) of 45%. It also gave a Ratio [10] of 0.47, an Injected dose/g (Rattus norvegicus [11]) of 1.59% and an Injected dose/g (Rattus norvegicus [12]) of 1.03%. For the same compound, the Injected dose/g (Rattus norvegicus [13]) was 0.32%, the Injected dose/g (Rattus norvegicus [14]) was 0.45% and the Injected dose/g (Rattus norvegicus [15]) was 0.81%. For the same compound, the Injected dose/g (Rattus norvegicus [16]) was 8.33%, the Injected dose/g (Rattus norvegicus [17]) was 3.09% and the Ratio [18] was 7. The Injected dose/g (Rattus norvegicus [19]) was 0.62%, the Ratio [20] was 1.7 and the Ratio [21] was 2.5. For the same compound, the Ratio [22] was 2, the Injected dose/g (Rattus norvegicus [23]) was 2.52% and the Injected dose/g (Rattus norvegicus [24]) was 2.02%. For the same compound, the Injected dose/g (Rattus norvegicus [25]) was 3.63%, the Ratio [26] was 1.1 and the Injected dose/g (Rattus norvegicus [27]) was 3.05%. The Ratio [28] was 1.4, the Injected dose/g (Rattus norvegicus [29]) was 0.52% and the Injected dose/g (Rattus norvegicus [30]) was 2.06%. For the same compound, the Injected dose/g (Rattus norvegicus [31]) was 3.47%, the Injected dose/g (Rattus norvegicus [32]) was 6.49% and the Injected dose/g (Rattus norvegicus [33]) was 2.07%. The Ratio [34] was 1.5, the Injected dose/g (Rattus norvegicus [35]) was 72% and the Ratio [36] was 1.2. It also gave a Ratio [37] of 1.8, an Injected dose/g (Rattus norvegicus [38]) of 227% and a Ratio [39] of 0.97. The Injected dose/g (Rattus norvegicus [40]) was 2.49% and the Injected dose/g (Rattus norvegicus [41]) was 3.8%.
